In ChEMBL document CHEMBL3739331, “Synthesis and Bioactivities of Kanamycin B-Derived Cationic Amphiphiles” (J Med Chem, 2015):
Values after ≈ are worked out from the molar mass of the structure shown. Active and inactive are the calls of the source. No cut-off for these calls is given here.

Assays:
[1] = system: Bacillus subtilis; assay: Antibacterial activity against Bacillus subtilis 168 by microdilution method; assay type: functional; conditions: subsp. subtilis str. 168
How it was run: (§1)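 Broth microdilution MIC against the named bacterial strain, reported in μg/mL; each determination run at least in duplicate.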

[2] = system: Listeria monocytogenes; assay: Antibacterial activity against Listeria monocytogenes ATCC 19115 by microdilution method; assay type: functional; how it was run: as §1
[3] = system: Enterococcus; assay: Antibacterial activity against vancomycin-resistant Enterococcus by microdilution method; assay type: functional
How it was run: (§2)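 Broth microdilution MIC, in μg/mL, against a panel of Gram-positive and Gram-negative strains. Run at least in duplicate.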

[4] = Activity of Mycobacterium tuberculosis […]/AAC(3)-4 (unknown origin)/Serratia marcescens AAC(6')-2d (unknown origin) assessed as compound conversion to diacetylated adduct incubated for 20 hrs by TLC analysis
[5] = system: Candida albicans; assay: Antifungal activity against azole-resistant Candida albicans MYA-1237 after 48 hrs by microbroth dilution method; assay type: functional; conditions: MYA-1237, 48 h
How it was run: (§3)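 Yeast MIC by broth microdilution, run in duplicate. The aminoglycoside compounds are read as MIC-0 (complete inhibition). Azoles are read as MIC-2 (50% inhibition).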

[6] = Activity of Mycobacterium tuberculosis AAC(2')-1c/AAC(3)-4 (unknown origin) assessed as compound conversion to 3'-acetylated product incubated for 20 hrs by TLC analysis
[7] = system: Staphylococcus aureus; assay: Antibacterial activity against Staphylococcus aureus NRS382 (USA 100) by microdilution method; assay type: functional; how it was run: as §1
[8] = system: Candida albicans; assay: Antifungal activity against azole-resistant Candida albicans ATCC 64124 assessed as cell membrane permeabilization at 62.5 ug/ml after 1 hr by propidium iodide-staining based fluorescence microscopic analysis (reference value: <2%); assay type: functional
[9] = Activity of AAC(3)-4 (unknown origin) assessed as compound conversion to monoacetylated product incubated for 20 hrs by TLC analysis
[10] = system: Pseudomonas aeruginosa; assay: Antibacterial activity against Pseudomonas aeruginosa ATCC 27853 by microdilution method; assay type: functional; how it was run: as §1
[11] = system: Acinetobacter baumannii; assay: Antibacterial activity against Acinetobacter baumannii ATCC 19606 by microdilution method; assay type: functional; how it was run: as §1
[12] = system: Staphylococcus epidermidis; assay: Antibacterial activity against Staphylococcus epidermidis ATCC 12228 by microdilution method; assay type: functional; how it was run: as §1
[13] = system: Candida albicans; assay: Antifungal activity against azole-resistant Candida albicans ATCC 90819 after 48 hrs by microbroth dilution method; assay type: functional; conditions: ATCC 90819, 48 h; how it was run: as §3
[14] = system: Enterobacter cloacae; assay: Antibacterial activity against Enterobacter cloacae ATCC 13047 by microdilution method; assay type: functional; how it was run: as §1
[15] = system: Staphylococcus aureus; assay: Antibacterial activity against Staphylococcus aureus NRS22 (USA 600) by microdilution method; assay type: functional; how it was run: as §1
[16] = Activity of Mycobacterium tuberculosis AAC(2')-1c/Serratia marcescens AAC(6')-2d assessed as compound conversion to 6'-monoacetylated product incubated for 20 hrs by TLC analysis
[17] = system: Aspergillus nidulans; assay: Antifungal activity against Aspergillus nidulans ATCC 38163 after 48 hrs by microbroth dilution method; assay type: functional; conditions: ATCC 38163, 48 h
How it was run: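 Filamentous fungus MIC by broth microdilution, run in duplicate. All compounds are read as MIC-0 (complete inhibition).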

[18] = system: Staphylococcus aureus; assay: Antibacterial activity against Staphylococcus aureus NRS383 (USA 200) by microdilution method; assay type: functional; how it was run: as §1
[19] = system: Candida albicans; assay: Antifungal activity against azole-resistant Candida albicans ATCC 64124 after 48 hrs by microbroth dilution method; assay type: functional; conditions: ATCC 64124, 48 h; how it was run: as §3
[20] = system: Staphylococcus aureus; assay: Antibacterial activity against methicillin-resistant Staphylococcus aureus by microdilution method; assay type: functional; how it was run: as §2
[21] = Cytotoxicity against human BEAS2B cells after 24 hrs by resazurin assay; assay type: cell-based, BEAS-2B; conditions: human, beas-2b
[22] = Hemolytic activity against mouse RBC at 100 to 500 ug/ml after 60 mins; assay type: ADME, cell-based; conditions: erythrocyte, 1 h
[23] = system: Serratia marcescens; assay: Activity of Serratia marcescens AAC(6')-2d assessed as compound conversion to monoacetylated product incubated for 20 hrs by TLC analysis
[24] = system: Mycolicibacterium smegmatis; assay: Antibacterial activity against Mycobacterium smegmatis MC2 155 by microdilution method; assay type: functional; conditions: str. MC2 155; how it was run: as §2
[25] = system: Salmonella enterica; assay: Antibacterial activity against Salmonella enterica ATCC 14028 by microdilution method; assay type: functional; how it was run: as §1
[26] = system: Klebsiella pneumoniae; assay: Antibacterial activity against Klebsiella pneumoniae ATCC 27736 by microdilution method; assay type: functional; how it was run: as §1
[27] = system: Listeria monocytogenes; assay: Resistance index, ratio of MIC for Listeria monocytogenes ATCC 19115 after 6-passage to MIC for Listeria monocytogenes ATCC 19115 by microdilution method; assay type: functional
How it was run: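 Cells grown at subinhibitory concentration (1/2 MIC) seed each next round. The index compares the MIC at a later passage with the starting MIC.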

[28] = system: A549; assay: Cytotoxicity against human A549 cells after 24 hrs by resazurin assay; assay type: cell-based; conditions: human, a549, 24 h
[29] = system: Candida albicans; assay: Antifungal activity against azole-susceptible Candida albicans ATCC MYA-2876 after 48 hrs by microbroth dilution method; assay type: functional; conditions: ATCC MYA-2876, 48 h; how it was run: as §3
[30] = system: Mycobacterium tuberculosis; assay: Activity of Mycobacterium tuberculosis AAC(2')-1c assessed as compound conversion to monoacetylated product incubated for 20 hrs by TLC analysis
[31] = system: Staphylococcus aureus; assay: Antibacterial activity against Staphylococcus aureus NRS385 (USA 300) by microdilution method; assay type: functional; how it was run: as §2
[32] = system: Staphylococcus aureus; assay: Antibacterial activity against Staphylococcus aureus ATCC 29213 by microdilution method; assay type: functional; how it was run: as §1
[33] = Activity of AAC(3)-4 (unknown origin)/Serratia marcescens AAC(6')-2d assessed as compound conversion to 3'-acetylated product incubated for 20 hrs by TLC analysis
[34] = system: Candida albicans; assay: Antifungal activity against azole-resistant Candida albicans ATCC 10231 after 48 hrs by microbroth dilution method; assay type: functional; conditions: ATCC 10231, 48 h; how it was run: as §3
[35] = system: Candida albicans; assay: Antifungal activity against azole-resistant Candida albicans MYA-1003 after 48 hrs by microbroth dilution method; assay type: functional; conditions: MYA-1003, 48 h; how it was run: as §3
[36] = system: Escherichia coli; assay: Antibacterial activity against Escherichia coli MC1061 by microdilution method; assay type: functional; how it was run: as §2
[37] = system: Candida albicans; assay: Antifungal activity against azole-susceptible Candida albicans ATCC MYA-2310 after 48 hrs by microbroth dilution method; assay type: functional; conditions: ATCC MYA-2310, 48 h; how it was run: as §3

NC[C@H]1O[C@H](O[C@H]2[C@H](O)[C@@H](O[C@H]3O[C@H](CO)[C@@H](O)[C@H](N)[C@H]3O)[C@H](N)C[C@@H]2N)[C@H](N)[C@@H](O)[C@@H]1O [BEKANAMYCIN]
MIC [1]: 4 µg/mL (≈ 8.27 µM)
MIC [2]: ≤ 0.25 µg/mL
MIC [3]: > 128 µg/mL
Activity [4]: Active
MIC [5]: > 125 µg/mL
Activity [6]: inactive
MIC [7]: > 128 µg/mL
Activity [8]: 5%
Activity [9]: Active
MIC [10]: 16 µg/mL (≈ 33.1 µM)
MIC [11]: 4 µg/mL (≈ 8.27 µM)
MIC [12]: 0.5 µg/mL (≈ 1.03 µM)
MIC [13]: > 125 µg/mL
MIC [14]: 0.5 µg/mL (≈ 1.03 µM)
MIC [15]: 32 µg/mL (≈ 66.2 µM)
Activity [16]: inactive
MIC [17]: > 125 µg/mL
MIC [18]: 128 µg/mL (≈ 265 µM)
MIC [19]: > 125 µg/mL
MIC [20]: > 128 µg/mL
Activity [21]: Non-toxic
Activity [22]: Non-toxic
Activity [23]: Active
MIC [24]: ≤ 0.25 µg/mL
MIC [25]: 2 µg/mL (≈ 4.14 µM)
MIC [26]: 4 µg/mL (≈ 8.27 µM)
Ratio [27]: 4
Activity [28]: Non-toxic
MIC [29]: > 125 µg/mL
Activity [30]: Active
MIC [31]: 32 µg/mL (≈ 66.2 µM)
MIC [32]: ≤ 0.25 µg/mL
Activity [33]: inactive
MIC [34]: > 125 µg/mL
MIC [35]: > 125 µg/mL
MIC [36]: 2 µg/mL (≈ 4.14 µM)
MIC [37]: > 125 µg/mL
